{"source": "paper PMC2828288", "about": "(Journal of medicinal chemistry, 2010)", "key": {"FAAH [1]": {"target": "T1, FAAH (Mus musculus, UniProt O08914)", "T1 sequence (O08914 1-579)": "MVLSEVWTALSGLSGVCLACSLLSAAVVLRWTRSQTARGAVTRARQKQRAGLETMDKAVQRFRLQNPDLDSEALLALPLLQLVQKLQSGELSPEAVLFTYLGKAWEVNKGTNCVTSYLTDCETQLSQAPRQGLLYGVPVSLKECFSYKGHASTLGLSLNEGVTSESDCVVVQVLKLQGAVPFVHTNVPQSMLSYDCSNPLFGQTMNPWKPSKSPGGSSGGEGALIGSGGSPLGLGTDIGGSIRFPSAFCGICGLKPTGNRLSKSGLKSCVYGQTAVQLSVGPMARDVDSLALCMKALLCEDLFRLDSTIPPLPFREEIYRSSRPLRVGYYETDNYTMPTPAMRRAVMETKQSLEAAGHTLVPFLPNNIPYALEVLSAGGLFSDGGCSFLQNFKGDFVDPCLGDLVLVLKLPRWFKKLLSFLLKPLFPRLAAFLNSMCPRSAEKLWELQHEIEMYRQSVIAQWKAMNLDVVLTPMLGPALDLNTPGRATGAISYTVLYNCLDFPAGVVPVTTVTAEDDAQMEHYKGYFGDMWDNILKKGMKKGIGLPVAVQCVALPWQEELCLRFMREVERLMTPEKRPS", "assay": "FAAH activity after in vivo administration to mice", "conditions": "administration to mice at doses that reduced MAGL activity; data not shown"}, "MAGL [2]": {"test_system": "MAGL", "assay": "Competitive ABPP", "format": "biochemical, mouse", "conditions": "brain proteome"}, "NTE [3]": {"target": "T2, NTE (Mus musculus, UniProt Q3TRM4)", "T2 sequence (Q3TRM4 1-1355)": "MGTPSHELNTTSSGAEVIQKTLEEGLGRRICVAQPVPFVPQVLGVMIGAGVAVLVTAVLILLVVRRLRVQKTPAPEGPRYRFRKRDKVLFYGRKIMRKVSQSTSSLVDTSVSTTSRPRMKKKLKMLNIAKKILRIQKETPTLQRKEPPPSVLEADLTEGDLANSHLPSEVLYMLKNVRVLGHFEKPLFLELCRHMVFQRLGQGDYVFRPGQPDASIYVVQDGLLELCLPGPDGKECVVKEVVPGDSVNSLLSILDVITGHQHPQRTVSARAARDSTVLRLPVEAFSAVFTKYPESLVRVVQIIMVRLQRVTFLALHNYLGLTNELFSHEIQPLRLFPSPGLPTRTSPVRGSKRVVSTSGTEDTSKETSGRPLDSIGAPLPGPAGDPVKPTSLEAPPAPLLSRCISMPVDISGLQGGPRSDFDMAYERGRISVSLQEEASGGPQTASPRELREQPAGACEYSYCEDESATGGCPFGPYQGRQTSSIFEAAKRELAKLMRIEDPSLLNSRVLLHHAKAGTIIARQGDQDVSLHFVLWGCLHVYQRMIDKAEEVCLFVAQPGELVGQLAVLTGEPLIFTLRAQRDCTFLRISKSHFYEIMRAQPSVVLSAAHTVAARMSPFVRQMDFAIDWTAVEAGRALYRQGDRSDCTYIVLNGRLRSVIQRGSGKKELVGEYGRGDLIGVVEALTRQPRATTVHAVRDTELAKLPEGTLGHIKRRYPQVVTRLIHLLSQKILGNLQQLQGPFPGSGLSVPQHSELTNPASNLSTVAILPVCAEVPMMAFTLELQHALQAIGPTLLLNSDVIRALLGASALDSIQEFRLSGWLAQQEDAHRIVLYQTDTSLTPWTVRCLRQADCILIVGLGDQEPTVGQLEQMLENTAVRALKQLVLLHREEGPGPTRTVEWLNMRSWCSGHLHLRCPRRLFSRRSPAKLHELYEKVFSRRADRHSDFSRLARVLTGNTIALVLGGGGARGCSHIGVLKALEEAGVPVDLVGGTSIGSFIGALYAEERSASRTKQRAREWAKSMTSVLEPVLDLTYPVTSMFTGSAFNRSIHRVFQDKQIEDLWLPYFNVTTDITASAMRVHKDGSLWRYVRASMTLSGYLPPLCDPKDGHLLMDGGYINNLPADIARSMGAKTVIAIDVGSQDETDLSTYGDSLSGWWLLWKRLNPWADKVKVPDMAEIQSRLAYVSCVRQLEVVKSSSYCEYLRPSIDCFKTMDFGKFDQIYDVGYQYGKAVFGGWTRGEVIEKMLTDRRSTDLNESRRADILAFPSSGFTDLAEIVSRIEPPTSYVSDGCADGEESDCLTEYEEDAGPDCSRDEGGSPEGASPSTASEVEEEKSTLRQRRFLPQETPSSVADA", "assay": "NTE activity after in vivo administration to mice", "conditions": "20 mg/kg, i.p., data not shown"}, "[4]": {"test_system": "serine hydrolases in the mouse brain membrane proteome", "format": "biochemical", "conditions": "competitive ABPP", "how_it_was_run": "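Mouse brain tissue Dounce-homogenized in PBS pH 7.5, spun at 1,400 × g for 5 min, then at 64,000 × g for 45 min; the membrane pellet was resuspended in PBS by sonication. Proteome at 1 mg/ml was preincubated with test compound at the indicated concentrations for 30 min at 37 °C. FP-rhodamine (1 μM final) was then added for 30 min at 25 °C, followed by SDS-PAGE and in-gel fluorescence scanning.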"}, "total brain 2-AG levels": {"test_system": "total brain 2-AG levels", "conditions": "upon administration to mice; cited from earlier work"}, "FAAH [5]": {"target": "T1, FAAH", "conditions": "mice, 20 mg/kg intraperitoneally, or 100 mg/kg orally; cited from earlier work"}, "MAGL [6]": {"test_system": "MAGL", "conditions": "mice, 20 mg/kg intraperitoneally, or 100 mg/kg orally; cited from earlier work"}, "NTE [7]": {"target": "T2, NTE", "conditions": "mice, 20 mg/kg intraperitoneally, or 100 mg/kg orally; cited from earlier work"}, "[8]": {"conditions": "mice, 20 mg/kg i.p. daily for 6 days; cited from earlier work"}}, "note": "Where two headings read alike, the source gives them in different places."}
{"smiles": "COc1ccc(C(O)(c2ccc(OC)cc2)C2CCN(C(=O)Oc3ccc([N+](=O)[O-])cc3)CC2)cc1", "note": "[Compound 6]", "values": [{"measurement": "FAAH activity in vivo", "setting": "FAAH [1]", "result": "significantly blocked FAAH activity"}]}
{"smiles": "COc1ccccc1C(O)(c1ccccc1OC)C1CCN(C(=O)Oc2ccc([N+](=O)[O-])cc2)CC1", "note": "[Compound 33b, 4-nitrophenyl 4-(hydroxybis(2-methoxyphenyl)methyl)piperidine-1-carboxylate]", "values": [{"measurement": "selectivity for MAGL over FAAH", "setting": "MAGL [2]", "result": "~ 10 fold"}]}
{"smiles": "O=C(Oc1ccc([N+](=O)[O-])cc1)N1CCN(Cc2ccc(-c3ccccc3)s2)CC1", "note": "[Compound 36h, 4-nitrophenyl 4-((5-phenylthiophen-2-yl)methyl)piperazine-1-carboxylate]", "values": [{"measurement": "NTE inhibition in vivo", "setting": "NTE [3]", "result": "inhibited NTE"}]}
{"smiles": "COc1ccc(C(O)(c2ccc(OC)c(OC)c2)C2CCN(C(=O)Oc3ccc([N+](=O)[O-])cc3)CC2)cc1OC", "note": "[Compound 33c, 4-nitrophenyl 4-(bis(3,4-dimethoxyphenyl)(hydroxy)methyl)piperidine-1-carboxylate]", "values": [{"measurement": "Selectivity", "setting": "MAGL [2]; MAGL over FAAH (ratio of IC50s)", "result": ">38"}, {"measurement": "selectivity for MAGL over FAAH", "setting": "MAGL [2]", "result": "40–400 fold"}]}
{"smiles": "CN(CCC(c1ccccc1)c1ccccc1)C(=O)Oc1ccc([N+](=O)[O-])cc1", "note": "[Compound 9a, 4-nitrophenyl 3,3-diphenylpropyl(methyl)carbamate]", "values": [{"measurement": "activity against FAAH, MAGL and other serine hydrolases", "setting": "[4]", "result": "inactive"}]}
{"smiles": "O=C(Oc1ccc([N+](=O)[O-])cc1)N1CCN(C(c2ccc(F)cc2)c2ccc(F)cc2)CC1", "note": "[Compound 5]", "values": [{"measurement": "FAAH activity in vivo", "setting": "FAAH [1]", "result": "significantly blocked FAAH activity"}]}
{"smiles": "CN(C(=O)Oc1ccc([N+](=O)[O-])cc1)C(c1ccccc1)c1ccccc1", "note": "[Compound 9b, 4-nitrophenyl benzhydryl(methyl)carbamate]", "values": [{"measurement": "activity against FAAH, MAGL and other serine hydrolases", "setting": "[4]", "result": "inactive"}]}
{"smiles": "O=C(Oc1ccc([N+](=O)[O-])cc1)N1CCN(Cc2cccc(Oc3cc(Cl)cc(Cl)c3)c2)CC1", "note": "[Compound 36q, 4-nitrophenyl 4-(3-(3,5-dichlorophenoxy)benzyl)piperazine-1-carboxylate]", "values": [{"measurement": "activity against FAAH, MAGL and other serine hydrolases", "setting": "[4]", "result": "unable to inhibit any of the hydrolases"}]}
{"smiles": "COc1ccc(C(O)(c2ccc(OC)cc2)C2CCN(C(=O)Oc3ccc([N+](=O)[O-])cc3)C2)cc1", "note": "(stereo not drawn) [Compound 15, 4-nitrophenyl 3-(hydroxybis(4-methoxyphenyl)methyl)pyrrolidine-1-carboxylate]", "values": [{"measurement": "activity against FAAH, MAGL and other serine hydrolases", "setting": "[4]", "result": "inactive"}]}
{"smiles": "O=C(Oc1ccc([N+](=O)[O-])cc1)N1CCC(C(O)(c2ccc3c(c2)OCO3)c2ccc3c(c2)OCO3)CC1", "note": "[Compound 1, 4-nitrophenyl 4-(dibenzo[d][1,3]dioxol-5-yl(hydroxy)methyl)piperidine-1-carboxylate]", "values": [{"measurement": "elevation of total brain 2-AG levels", "setting": "total brain 2-AG levels", "result": "> 8", "unit": "fold"}]}
{"smiles": "O=C(Oc1ccc([N+](=O)[O-])cc1)N1CCN(Cc2cccc(Oc3ccccc3)c2)CC1", "note": "[Compound 2]", "values": [{"measurement": "FAAH blockade in vivo", "setting": "FAAH [5]", "result": "completely blocked"}, {"measurement": "MAGL blockade in vivo", "setting": "MAGL [6]", "result": "completely blocked"}, {"measurement": "NTE inhibition in vivo", "setting": "NTE [7]", "result": "no inhibition of NTE was observed"}, {"measurement": "death or overt signs of discomfort on chronic administration", "setting": "[8]", "result": "did not produce death or overt signs of discomfort"}]}
